Key:
[1] = test system: CYP7A1 mRNA; experiment: Expression of CYP7A1 mRNA; type: cell-based; conditions: HepG2 cells, 50 μM, 6 h, DMEM with 10% FCS; fold of control (0.1% DMSO)
Method in brief: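 HepG2 cells were grown in DMEM with 10% FBS, 1% glutamine, penicillin/streptomycin and amphotericin B. They were then exposed in the same medium to test compound or positive control at 50 μM (DMSO 0.1% final) for 6 h. Total RNA (900 ng) was reverse-transcribed with oligo d(T)16 primers. SYBR Green qPCR measured CYP7A1, normalised to β2-microglobulin.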

[2] = target: T1, full length murine FXR (Mus musculus, UniProt Q60641); experiment: FXR reporter gene; type: cell-based; conditions: HEK293 cells, increasing concentrations (0–100 μM)
T1 sequence (Q60641 1-488): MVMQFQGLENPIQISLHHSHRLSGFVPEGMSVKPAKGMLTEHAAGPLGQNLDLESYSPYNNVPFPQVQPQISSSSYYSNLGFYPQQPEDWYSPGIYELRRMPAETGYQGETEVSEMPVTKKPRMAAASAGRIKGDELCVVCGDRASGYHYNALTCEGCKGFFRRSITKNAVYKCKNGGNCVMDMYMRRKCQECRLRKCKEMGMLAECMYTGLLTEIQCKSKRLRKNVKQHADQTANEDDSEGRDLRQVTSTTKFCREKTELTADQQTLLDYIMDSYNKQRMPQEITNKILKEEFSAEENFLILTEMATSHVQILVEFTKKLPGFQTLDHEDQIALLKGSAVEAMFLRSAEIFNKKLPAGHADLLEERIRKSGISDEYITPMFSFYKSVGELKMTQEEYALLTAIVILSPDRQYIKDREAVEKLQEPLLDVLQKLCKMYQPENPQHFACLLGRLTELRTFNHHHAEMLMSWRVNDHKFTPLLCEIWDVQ
T1 sequence (P28700 1-467 partner): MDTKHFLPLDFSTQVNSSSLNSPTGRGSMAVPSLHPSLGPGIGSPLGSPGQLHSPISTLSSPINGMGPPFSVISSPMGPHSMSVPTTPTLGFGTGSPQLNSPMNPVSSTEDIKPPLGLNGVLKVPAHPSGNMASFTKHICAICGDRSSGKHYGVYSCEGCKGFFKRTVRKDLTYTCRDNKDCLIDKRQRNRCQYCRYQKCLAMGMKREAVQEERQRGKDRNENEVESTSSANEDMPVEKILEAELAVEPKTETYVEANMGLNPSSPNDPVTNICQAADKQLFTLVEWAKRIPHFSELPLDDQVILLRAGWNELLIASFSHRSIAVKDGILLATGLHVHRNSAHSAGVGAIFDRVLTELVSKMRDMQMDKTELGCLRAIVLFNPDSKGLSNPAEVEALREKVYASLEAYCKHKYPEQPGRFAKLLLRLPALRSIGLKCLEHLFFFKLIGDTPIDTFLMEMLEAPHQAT

Row | SMILES | levels of CYP7A1 mRNA [1] | FXR agonism in reporter assay (result in words) [2]
1 | COc1ccc(N2CCN(C[C@H](O)COc3cc4c(c5c3CCCC5)CCCC4)CC2)cc1 [Compound 19] | significantly decreased | dose–dependent FXR-agonism
2 | CCCCc1ccc([C@@H](CC(=O)c2ccccc2)c2ccccc2)cc1 [Compound 20] | significantly decreased | dose–dependent FXR-agonism

Reference: PMC3254253 (Bioorganic & Medicinal Chemistry, 2011)
